Measured values of several laboratories.
Lines come from different studies, so protocols differ.
Target: Carbonic anhydrase 1 (CA1, Homo sapiens, UniProt P00915)
Observed: enzyme activity
Mode: inhibitor

| SMILES | assay | Ki [µM] |
| --- | --- | --- |
| Cc1ccccc1CC(=O)Nc1nnc(S(N)(=O)=O)s1 | stopped-flow | 0.0518 |
| COc1ccc(OC(=O)c2ccc(=O)oc2)cc1 | stopped-flow | > 100 |
| Cc1c(Cl)c(=O)oc2cc(OCCCCSC#N)ccc12 | stopped-flow | > 100 |
| CC1(C)CCN(CC(=O)Nc2nnc(S(N)(=O)=O)s2)CC1 | stopped-flow | 0.0541 |
| Cc1cncc(CN2CCC(=C3c4ccc(Cl)cc4CCc4cccnc43)CC2)c1 | absorbance | 9.95 |
| C[C@H]1CCC[C@H](C(=O)Nc2nnc(S(N)(=O)=O)s2)C1 (racemic) | stopped-flow | 0.0639 |
| CC[C@H]1OC(=O)[C@H](C)[C@@H](O[C@H]2C[C@@](C)(OC)[C@@H](O)[C@H](C)O2)[C@H](C)[C@@H](O[C@@H]2O[C@H](C)C[C@H](N(C)C)[C@H]2O)[C@](C)(O)C[C@@H](C)CN(C)[C@H](C)[C@@H](O)[C@]1(C)O |  | 10.2 |
| N#CSCc1cc(=O)oc2cc(O)ccc12 | stopped-flow | > 100 |
| O=C(OC1CCCCC1)c1ccc(=O)oc1 | stopped-flow | > 100 |
| NS(=O)(=O)c1cnc(NC(=O)CCc2ccccc2)s1 | stopped-flow | 2.43 |
| Nc1nc2c(ncn2COCCO)c(=O)[nH]1 |  | 7.31 |
| NCCCC(=O)Nc1nnc(S(N)(=O)=O)s1 | stopped-flow | 0.155 |
| O=C(Oc1ccccc1)c1ccc(=O)oc1 | stopped-flow | > 100 |
| CC(C(=O)Nc1nnc(S(N)(=O)=O)s1)C1CCCCC1 (centres unmarked) | stopped-flow | 0.0475 |
| CCOC(=O)c1ccc(=O)oc1 | stopped-flow | > 100 |
| CC(C)[C@H](N)C(=O)OCCOCn1cnc2c(=O)[nH]c(N)nc21 |  | 8.7 |
| O=C(OCc1cn(-c2ccc([N+](=O)[O-])cc2)nn1)c1ccc(=O)oc1 | stopped-flow | > 100 |
| OC(Cn1cncn1)(Cn1cncn1)c1ccc(F)cc1F |  | 7.56 |
| O=C(OCc1cn(-c2ccc(Cl)cc2)nn1)c1ccc(=O)oc1 | stopped-flow | > 100 |
| COc1ccnc(C[S+]([O-])c2nc3ccc(OC(F)F)cc3[nH]2)c1OC (centres unmarked) |  | 7.16 |
